Measurements: ChEMBL document CHEMBL2146366, “Discovery of microsomal triglyceride transfer protein (MTP) inhibitors with potential for decreased active metabolite load compared to dirlotapide” (Bioorg Med Chem Lett, 2011)
Activity calls are given as the source filed them. The calls are words filed in the database; no cut-off is given here.

Key:
Rattus norvegicus [1] = assay: Antiobesity activity in high fat diet-induced obese Sprague-Dawley rat assessed as reduction of food intake at 1 mg/kg, po administered daily for 3 days relative to control; format: functional; design: scale not given: the % may be the effect or the level left
Procedure, shortened: (§1)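 Male Sprague–Dawley rats (~300 g, n = 5 per group) were acclimatized for seven days to a high-fat diet (45% kcal from fat). They received three consecutive daily oral gavage doses 1.5 h before the dark cycle. Vehicle was SEDDS:H2O 10:90, with SEDDS made of Miglyol 812 10%, triacetin 30%, polysorbate 80 20% and Capmul MCM 30%. Food intake was recorded during dosing, and liver TG was measured afterwards, both against vehicle.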

Rattus norvegicus [2] = assay: Antiobesity activity in high fat diet-induced obese Sprague-Dawley rat assessed as reduction of food intake at 3 mg/kg, po qd for 7 days relative to control; format: functional; design: scale not given: the % may be the effect or the level left
Procedure, shortened: (§2)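 Seven-day rat study: once-daily oral dosing at 3, 10 or 30 mg/kg, with 1, 3 and 100 mg/kg also used for one series. Compounds were given as spray-dried dispersions in hydroxypropylmethylcellulose acetate succinate. Food intake, body weight, liver TG and serum ALT were measured against vehicle. Systemic exposure was reported as AUC (ng h/mL). Significance versus vehicle was set at P ≤ 0.05.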

Rattus norvegicus [3] = assay: Antiobesity activity in high fat diet-induced obese Sprague-Dawley rat assessed as triglyceride accumulation in liver at 3 mg/kg, po administered daily for 3 days relative to control; format: functional, organism-based; design: dose 3 mg/kg; procedure, shortened: as §1
Rattus norvegicus [4] = assay: Antiobesity activity in high fat diet-induced obese Sprague-Dawley rat assessed as reduction of food intake at 30 mg/kg, po administered daily for 3 days relative to dirlotapide; format: functional; design: scale not given: the % may be the effect or the level left; procedure, shortened: as §1
Rattus norvegicus [5] = assay: Antiobesity activity in high fat diet-induced obese Sprague-Dawley rat assessed as reduction of body weight at 10 mg/kg, po qd for 7 days relative to control; format: functional; design: scale not given: the % may be the effect or the level left; procedure, shortened: as §2
[6] = Fraction unbound in human HepG2 cells by equilibrium dialysis; format: ADME, cell-based
Procedure, shortened: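 Protein binding was measured by equilibrium dialysis under the conditions of the apoB secretion assay in human HepG2 cells, to give unbound fraction.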

Rattus norvegicus [7] = assay: Antiobesity activity in high fat diet-induced obese Sprague-Dawley rat assessed as reduction of triglyceride accumulation in liver at 3 mg/kg, po qd for 7 days relative to control; format: functional; design: scale not given: the % may be the effect or the level left; procedure, shortened: as §2
Rattus norvegicus [8] = assay: Antiobesity activity in high fat diet-induced obese Sprague-Dawley rat assessed as reduction of triglyceride accumulation in liver at 10 mg/kg, po administered daily for 3 days relative to dirlotapide; format: functional; design: scale not given: the % may be the effect or the level left; procedure, shortened: as §1
Rattus norvegicus [9] = assay: Antiobesity activity in high fat diet-induced obese Sprague-Dawley rat assessed as triglyceride accumulation in liver at 1 mg/kg, po administered daily for 3 days relative to control; format: functional, organism-based; design: dose 1 mg/kg; procedure, shortened: as §1
Rattus norvegicus [10] = assay: Antiobesity activity in high fat diet-induced obese Sprague-Dawley rat assessed as reduction in body weight at 1 mg/kg, po administered daily for 3 days relative to control; format: functional; design: scale not given: the % may be the effect or the level left
Rattus norvegicus [11] = assay: Antiobesity activity in high fat diet-induced obese Sprague-Dawley rat assessed as reduction of triglyceride accumulation in liver at 30 mg/kg, po qd for 7 days relative to control; format: functional; design: scale not given: the % may be the effect or the level left; procedure, shortened: as §2
Rattus norvegicus [12] = assay: Antiobesity activity in high fat diet-induced obese Sprague-Dawley rat assessed as reduction of food intake at 10 mg/kg, po administered with 25% SDD formulation daily for 3 days relative to dirlotapide; format: functional; design: scale not given: the % may be the effect or the level left
Procedure, shortened: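 Three-day oral dosing study in male Sprague–Dawley rats (~300 g, n = 5 per group) fed a high-fat diet (45% kcal from fat). Animals received daily gavage doses 1.5 h before the dark cycle. Compound was given as a spray-dried dispersion made by spray drying compound with hydroxypropylmethylcellulose acetate succinate. Food intake was recorded during dosing and liver TG measured afterwards, both against vehicle.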

Rattus norvegicus [13] = assay: Antiobesity activity in high fat diet-induced obese Sprague-Dawley rat assessed as reduction of food intake at 10 mg/kg, po administered daily for 3 days relative to dirlotapide; format: functional; design: scale not given: the % may be the effect or the level left; procedure, shortened: as §1
Rattus norvegicus [14] = assay: Antiobesity activity in high fat diet-induced obese Sprague-Dawley rat assessed as reduction of food intake at 100 mg/kg, po administered daily for 3 days relative to dirlotapide; format: functional; design: scale not given: the % may be the effect or the level left; procedure, shortened: as §1
[15] = AUC in high fat diet-induced obese Sprague-Dawley rat at 10 mg/kg, po qd for 7 days; format: ADME, organism-based; design: dose 10 mg/kg, route oral; conditions: plasma; procedure, shortened: as §2
Rattus norvegicus [16] = assay: Antiobesity activity in high fat diet-induced obese Sprague-Dawley rat assessed as triglyceride accumulation in liver at 30 mg/kg, po administered daily for 3 days relative to control; format: functional; procedure, shortened: as §1
[17] = Oral bioavailability in beagle dog at 2.5 mg/kg; format: ADME, organism-based, Canis lupus familiaris; conditions: in vivo
Rattus norvegicus [18] = assay: Antiobesity activity in high fat diet-induced obese Sprague-Dawley rat assessed as reduction in body weight at 100 mg/kg, po administered daily for 3 days relative to control; format: functional; design: scale not given: the % may be the effect or the level left
Rattus norvegicus [19] = assay: Antiobesity activity in high fat diet-induced obese Sprague-Dawley rat assessed as reduction of food intake at 30 mg/kg, po qd for 7 days relative to control; format: functional; design: scale not given: the % may be the effect or the level left; procedure, shortened: as §2
Rattus norvegicus [20] = assay: Antiobesity activity in high fat diet-induced obese Sprague-Dawley rat assessed as reduction of food intake at 10 mg/kg, po qd for 7 days relative to control; format: functional; design: scale not given: the % may be the effect or the level left; procedure, shortened: as §2
Rattus norvegicus [21] = assay: Antiobesity activity in high fat diet-induced obese Sprague-Dawley rat assessed as reduction of food intake at 3 mg/kg, po administered daily for 3 days relative to dirlotapide; format: functional; design: scale not given: the % may be the effect or the level left; procedure, shortened: as §1
Rattus norvegicus [22] = assay: Antiobesity activity in high fat diet-induced obese Sprague-Dawley rat assessed as reduction in body weight at 10 mg/kg, po administered with 25% SDD formulation daily for 3 days relative to dirlotapide; format: functional; design: scale not given: the % may be the effect or the level left
[23] = Oral bioavailability in rat at 30 mg/kg; format: ADME, organism-based; conditions: in vivo
Rattus norvegicus [24] = assay: Antiobesity activity in high fat diet-induced obese Sprague-Dawley rat assessed as reduction of food intake at 100 mg/kg, po administered daily for 3 days relative to control; format: functional; design: scale not given: the % may be the effect or the level left; procedure, shortened: as §1
Rattus norvegicus [25] = assay: Antiobesity activity in high fat diet-induced obese Sprague-Dawley rat assessed as reduction in body weight at 3 mg/kg, po administered daily for 3 days relative to control; format: functional; design: scale not given: the % may be the effect or the level left
Rattus norvegicus [26] = assay: Antiobesity activity in high fat diet-induced obese Sprague-Dawley rat assessed as reduction of body weight at 3 mg/kg, po qd for 7 days relative to control; format: functional; design: scale not given: the % may be the effect or the level left; procedure, shortened: as §2
Rattus norvegicus [27] = assay: Antiobesity activity in po dosed high fat diet-induced obese Sprague-Dawley rat assessed as reduction of body weight administered daily for 3 days; format: functional; conditions: 72 h, read-out: MED
Rattus norvegicus [28] = assay: Antiobesity activity in high fat diet-induced obese Sprague-Dawley rat assessed as reduction of body weight at 30 mg/kg, po qd for 7 days; format: functional; design: scale not given: the % may be the effect or the level left; procedure, shortened: as §2
Canis familiaris = assay: Drug metabolism in beagle dog assessed as formation of 2-(4'-tert-butylbiphenyl-2-ylcarboxamido)-N-(2-(methylamino)-2-oxo-1-phenylethyl)quinoline-6-carboxamide at 2.5 mg/kg, po administered as single dose; format: ADME, organism-based, Canis lupus familiaris; design: dose 2.5 mg/kg, route oral; conditions: in vivo
[29] = AUC in high fat diet-induced obese Sprague-Dawley rat at 30 mg/kg, po qd for 7 days; format: ADME, organism-based; design: dose 30 mg/kg, route oral; conditions: plasma; procedure, shortened: as §2
Rattus norvegicus [30] = assay: Antiobesity activity in high fat diet-induced obese Sprague-Dawley rat assessed as reduction of food intake at 30 mg/kg, po administered daily for 3 days relative to control; format: functional; design: scale not given: the % may be the effect or the level left; procedure, shortened: as §1
Rattus norvegicus [31] = assay: Toxicity in high fat diet-induced obese Sprague-Dawley rat assessed as change in serum ALT level at 3 mg/kg, po qd for 7 days relative to control; format: organism-based; design: dose 3 mg/kg, route oral; conditions: in vivo, 168 h
Procedure, shortened: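 Seven-day study in high-fat-diet rats. Compound was given once daily by mouth as a spray-dried dispersion, with vehicle controls. Serum ALT was measured alongside food intake, body weight, liver TG and systemic exposure (AUC). ALT is expressed as % change versus vehicle, with significance set at P ≤ 0.05.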

In the case of `CN(Cc1ccc(F)cc1)C(=O)[C@@H](NC(=O)c1ccc2nc(NC(=O)c3ccccc3-c3ccc(C(C)(C)C)cc3)ccc2c1)c1ccccc1`, the Activity (Rattus norvegicus [1]) is reported as 12%, the Activity (Rattus norvegicus [2]) is reported as 25% and the Activity (Rattus norvegicus [3]) is reported as “inactive”. The Activity (Rattus norvegicus [4]) was 37%, the Activity (Rattus norvegicus [5]) was 255% and the fraction unbound [6] was 0.00063. For the same compound, the Activity (Rattus norvegicus [7]) was 43%, the Activity (Rattus norvegicus [8]) was 120% and the Activity (Rattus norvegicus [9]) was “inactive”. The Activity (Rattus norvegicus [10]) was 32%, the Activity (Rattus norvegicus [11]) was 212% and the Activity (Rattus norvegicus [12]) was 8%. It also gave an Activity (Rattus norvegicus [13]) of 46%, an Activity (Rattus norvegicus [14]) of 35% and an AUC at 168 h [15] of 42 ng·h/mL. The Activity (Rattus norvegicus [16]) was 102%, the bioavailability [17] was < 3% and the Activity (Rattus norvegicus [18]) was 107%. For the same compound, the Activity (Rattus norvegicus [19]) was 48%, the Activity (Rattus norvegicus [20]) was 51% and the Activity (Rattus norvegicus [21]) was 6%. The Activity (Rattus norvegicus [22]) was 32%, the bioavailability [23] was < 3% and the Activity (Rattus norvegicus [24]) was 47%. For the same compound, the Activity (Rattus norvegicus [25]) was 67%, the Activity (Rattus norvegicus [26]) was 85% and the minimal effective dose (Rattus norvegicus [27]) was 3 mg/kg. The Activity (Rattus norvegicus [28]) was 220%, the Drug metabolism (Canis familiaris) was “Active” and the AUC at 168 h [29] was 65 ng·h/mL. The Activity (Rattus norvegicus [30]) was 41% and the Activity (Rattus norvegicus [31]) was 168%.
